From ChEMBL document CHEMBL5661984, “Allosteric ligands for the pharmacologically dark receptors GPR68 and GPR65” (Nature, 2015)
The source made the active and inactive calls. The rule behind the calls is not given here.

Columns and labels:
[1] = target: T1, G-protein coupled receptor 68 (Homo sapiens, UniProt Q15743); experiment: Binding affinity to GPR68 expressed in human HEK293T cells assessed as cAMP production in presence of H+ proton by Split-luciferase based luminescence counter analysis; assay type: cell-based; settings: filed as positive allosteric modulator
In short: (§1)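 Proton concentration-response of GPR68 (wild type or E160A/K/Q, R189L/M, H269F mutants) in transiently transfected HEK293-T cells. Read-out: GloSensor cAMP, with luciferin loading 90 min at 37°C at pH 8.4. Run with and without increasing modulator concentrations; 20 min at room temperature before luminescence. Proton KA fixed to the proton EC50 without modulator. KB, τA, α, β fitted globally with an operational allosteric model. n=4.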

[2] = target: C-X-C chemokine receptor type 4 (Homo sapiens) (UniProt P61073); experiment: Agonist activity against CXCR4 receptor (unknown origin) transfected in human HEK293T cells at 10 uM incubated for 15 mins in presence of CXCL12 by luminescence counter analysis; assay type: functional, cell-based
In short: (§2)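 HEK293-T cells transiently transfected with CXCR4 and the GloSensor cAMP reporter, plated in DMEM with 1% dialyzed FBS. Test compound at 10 μM in 20 mM HEPES/HBSS, pH 7.4, 15 min at room temperature. Agonist mode: luciferin (4 mM final) plus 200 nM isoproterenol added, 20 min. Antagonist mode: compound 10 min, then reference agonist at EC80 for 10 min, then luciferin/isoproterenol. Luminescence read. CXCL12 (1 or 3 μM) is the agonist control and AMD3100 (10 μM) the antagonist control. n=2.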

[3] = target: C-X-C chemokine receptor type 4 (Homo sapiens) (UniProt P61073); experiment: Antagonist activity against CXCR4 receptor (unknown origin) transfected in human HEK293T cells at 10 uM incubated for 15 mins in presence of AMD3100 by luminescence counter analysis; assay type: functional, cell-based; in short: as §2
[4] = target: T1, G-protein coupled receptor 68; experiment: Positive allosteric modulator activity at GPR68 expressed in human HEK293T cells assessed as cAMP production in presence of H+ proton by Split-luciferase based luminescence counter analysis (reference value: 26.4 to 43.8 %); assay type: functional, cell-based; in short: as §1
[5] = target: T1, G-protein coupled receptor 68; experiment: Positive allosteric modulator activity at GPR68 expressed in human HEK293T cells assessed as cAMP production in presence of H+ proton by Split-luciferase based luminescence counter analysis (reference value: 6.53 to 6.72); assay type: functional, cell-based
[6] = target: T2, G-protein coupled receptor 65 (Homo sapiens, UniProt Q8IYL9); experiment: Agonist activity against GPR65 (unknown origin) transfected in human HEK293T cells incubated for 15 mins by luminescence counter analysis; assay type: functional, cell-based; settings: filed as agonist
In short: (§3)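 GloSensor split-luciferase cAMP assay. HEK293-T cells transiently co-transfected with GPR65 (wild type or the D153A, R187L, F242A or Y272A mutant) and GloSensor 7A reporter. Cells plated in DMEM with 1% dialyzed FBS for at least 6 h, then loaded with luciferin (4 mM, in drug buffer pH 8.4) for 90 min at 37°C. Compounds added at set pH in HBSS with 10 mM HEPES/10 mM MES, with TAPS for higher pH. Luminescence read after about 20 min at room temperature. Data normalized to buffer basal and fitted to a 4-parameter logistic.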

[7] = target: T2, G-protein coupled receptor 65; experiment: Antagonist activity against GPR65 (unknown origin) transfected in human HEK293T cells incubated for 15 mins by luminescence counter analysis; assay type: functional, cell-based; in short: as §3
HEK293T [8] = experiment: Antagonist activity against GPR65 R187L mutant (unknown origin) transfected in human HEK293T cells incubated for 15 mins by luminescence counter analysis; assay type: cell-based; settings: filed as antagonist; in short: as §3
HEK293T [9] = experiment: Antagonist activity against GPR65 F242A mutant (unknown origin) transfected in human HEK293T cells incubated for 15 mins by luminescence counter analysis; assay type: cell-based; settings: filed as antagonist; in short: as §3
HEK293T [10] = experiment: Antagonist activity against GPR65 Y272A mutant (unknown origin) transfected in human HEK293T cells incubated for 15 mins by luminescence counter analysis; assay type: cell-based; settings: filed as antagonist; in short: as §3
[11] = Antagonist activity against GPR65 D153A mutant (unknown origin) transfected in human HEK293T cells incubated for 15 mins by luminescence counter analysis; assay type: cell-based; settings: HEK-293T, 0.25 h; in short: as §3
[12] = target: T2, G-protein coupled receptor 65; experiment: Antagonist activity against GPR65 (unknown origin) transfected in human HEK293T cells incubated for 15 mins by luminescence counter analysis relative to control; assay type: functional, cell-based; in short: as §3
[13] = Antagonist activity against GPR65 D153A mutant (unknown origin) transfected in human HEK293T cells incubated for 15 mins by luminescence counter analysis relative to control; settings: HEK-293T, 0.25 h, condition central nervous system disease; in short: as §3
[14] = target: T1, G-protein coupled receptor 68; experiment: Positive allosteric modulator activity at human GPR68 expressed in yeast assessed as Gq-yeast growth stimulation at 10 uM by microplate reader analysis; settings: filed as positive allosteric modulator
In short: (§4)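 Gq-coupled yeast strain expressing receptor, in SD-His-Ura medium (pH 5.4) with 3-amino-1,2,4-triazole at a level giving moderate ligand-free growth (OD 0.2–0.6). Compound at 10 μM final, in triplicate. Starting OD600 0.02; growth 2–5 days at 30°C, read as OD600. Values are 100 × (well OD600 − plate median), given as % growth stimulation, mean ± SEM of three wells.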

[15] = target: G-prodeshotein coupled receptor 4 (Homo sapiens) (UniProt P46093); experiment: Positive allosteric modulator activity at human GPR4 expressed in yeast assessed as Gq-yeast growth stimulation at 10 uM by microplate reader analysis; in short: as §4
[16] = target: T2, G-protein coupled receptor 65; experiment: Positive allosteric modulator activity at human GPR65 expressed in yeast assessed as Gq-yeast growth stimulation at 10 uM by microplate reader analysis; in short: as §4
[17] = target: T1, G-protein coupled receptor 68; experiment: Positive allosteric modulator activity at HA-tagged GPR68 expressed in human HEK293T cells assessed as activation of PKA at pH 7.4 by immunoblotting analysis; assay type: cell-based; settings: filed as positive allosteric modulator
In short: (§5)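 HEK293 cells stably expressing N-terminal HA-tagged human GPR68 (vector-only line as control), selected with 250 μg/ml G418. Confluent cells were switched to Hams-F12 at pH 8.0 or 7.4 for 1 h, then given vehicle or 50 μM compound for 10 min. Lysate immunoblots were probed for HA, total VASP, p-p42/p44 and β-actin, read with infrared-fluorophore secondaries.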

[18] = target: T1, G-protein coupled receptor 68; experiment: Positive allosteric modulator activity at HA-tagged GPR68 expressed in human HEK293T cells assessed as activation of p42/p44 MAP kinase at pH 7.4 by immunoblotting analysis; assay type: cell-based; settings: filed as positive allosteric modulator; in short: as §5
[19] = filed as positive allosteric modulator

T2 sequence (Q8IYL9 whole entry): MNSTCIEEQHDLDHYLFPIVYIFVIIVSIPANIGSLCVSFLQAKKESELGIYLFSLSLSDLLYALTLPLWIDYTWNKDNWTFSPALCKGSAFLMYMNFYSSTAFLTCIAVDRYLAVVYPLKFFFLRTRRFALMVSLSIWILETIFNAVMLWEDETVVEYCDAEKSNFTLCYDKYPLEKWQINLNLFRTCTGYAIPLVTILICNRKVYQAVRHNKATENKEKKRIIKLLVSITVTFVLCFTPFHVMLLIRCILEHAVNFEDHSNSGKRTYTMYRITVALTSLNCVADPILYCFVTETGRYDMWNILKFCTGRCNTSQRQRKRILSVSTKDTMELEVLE
T1 sequence (Q15743 whole entry): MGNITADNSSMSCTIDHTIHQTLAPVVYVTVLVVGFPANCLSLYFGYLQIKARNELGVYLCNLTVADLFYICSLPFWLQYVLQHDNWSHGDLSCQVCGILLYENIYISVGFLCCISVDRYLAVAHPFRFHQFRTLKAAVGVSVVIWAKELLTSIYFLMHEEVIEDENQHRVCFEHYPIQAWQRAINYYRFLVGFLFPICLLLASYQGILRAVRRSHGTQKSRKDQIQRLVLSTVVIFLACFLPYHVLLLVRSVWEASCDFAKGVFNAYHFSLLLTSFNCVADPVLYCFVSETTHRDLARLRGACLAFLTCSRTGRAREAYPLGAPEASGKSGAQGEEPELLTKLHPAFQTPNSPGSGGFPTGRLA
Sequence of C-X-C chemokine receptor type 4 (Homo sapiens) (P61073 whole entry): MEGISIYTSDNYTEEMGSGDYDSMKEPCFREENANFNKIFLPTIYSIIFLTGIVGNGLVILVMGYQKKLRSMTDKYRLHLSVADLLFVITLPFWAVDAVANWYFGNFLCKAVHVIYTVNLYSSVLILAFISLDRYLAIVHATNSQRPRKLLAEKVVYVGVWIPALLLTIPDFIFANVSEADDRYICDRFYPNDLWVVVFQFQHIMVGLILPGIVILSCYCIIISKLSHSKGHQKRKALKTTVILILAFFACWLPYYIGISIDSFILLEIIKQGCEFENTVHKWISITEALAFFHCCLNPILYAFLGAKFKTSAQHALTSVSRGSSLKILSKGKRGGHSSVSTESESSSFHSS
Sequence of G-prodeshotein coupled receptor 4 (Homo sapiens) (P46093 whole entry, looked up): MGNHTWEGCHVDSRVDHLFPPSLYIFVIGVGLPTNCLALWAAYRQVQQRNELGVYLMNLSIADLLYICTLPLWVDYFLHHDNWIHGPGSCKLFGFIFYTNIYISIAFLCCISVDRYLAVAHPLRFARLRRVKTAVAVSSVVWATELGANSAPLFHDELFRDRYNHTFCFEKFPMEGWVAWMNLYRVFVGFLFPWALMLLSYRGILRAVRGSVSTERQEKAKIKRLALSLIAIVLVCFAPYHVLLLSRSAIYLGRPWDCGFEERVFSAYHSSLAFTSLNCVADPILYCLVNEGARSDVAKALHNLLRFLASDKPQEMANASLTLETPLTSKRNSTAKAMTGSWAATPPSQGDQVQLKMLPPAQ

Compound: Nc1nc(NCCc2ccccc2)nc(-c2ccccc2CO)n1
- pKb [1]: 5.43

Compound: Nc1nc(NCc2ccccc2F)nc(-c2cccc(F)c2N)n1
- pKb [1]: 4.11

Compound: O=C1CN=C(c2ccccc2Cl)c2cc([N+](=O)[O-])ccc2N1
- Activity [2]: inactive
- Activity [3]: inactive

Compound: Nc1nc(NCc2ccccc2)nc(-c2ccc(F)c(F)c2)n1
- Emax [4, 19]: 68.8%
- EC50 [5]: 91.2 nM
- pKb [1]: 5.69

Compound: Nc1nc(NCc2ccccc2F)nc(-c2cc(F)c(F)cc2N)n1
- pKb [1]: 4.93

Compound: COc1ccc(CNc2nc(N)nc(-c3ccccc3CO)n2)cc1
- pKb [1]: 4.35

Compound: Nc1nc(NCc2ccccc2)nc(-c2ccc(F)c(F)c2CO)n1
- pKb [1]: 3.84

Compound: COc1cc([C@H]2NC(=O)c3[nH]nc(-c4ccco4)c32)ccc1O
- Emax [4, 19]: 46.9%
- EC50 [5]: 158 nM
- pKb [1]: 5.17

Compound: CN1N=C(SCc2ccc(Cl)cc2Cl)Sc2c1cnn(C)c2=O
- Activity [6]: Active
- EC50 [7]: 7760 nM
- Activity (HEK293T [8]): Active
- Activity (HEK293T [9]): Active
- Activity (HEK293T [10]): Active
- EC50 [11]: 1290 nM
- Emax [12]: 7.6%
- Emax [13]: 8.1%

Compound: O=C1N[C@H](c2cccc([N+](=O)[O-])c2)c2c(-c3ccco3)n[nH]c21
- Emax [4, 19]: 60.3%
- EC50 [5]: 107 nM
- pKb [1]: 4.42

Compound: CC(=O)c1cccc(-c2nc(N)nc(Nc3ccc(C)cc3)n2)c1
- Emax [4, 19]: 67.3%
- EC50 [5]: 57.5 nM
- pKb [1]: 6.31

Compound: Nc1nc(NCc2cc[nH]n2)nc(-c2ccccc2CO)n1
- pKb [1]: 5.17

Compound: Cc1ccc(-c2nc(N)nc(NCc3ccccc3)n2)c2cccnc12
- Emax [4]: 31%
- EC50 [5]: 95.5 nM
- pKb [1]: 4.92

Compound: O=C1CN=C(c2ccccc2)c2cc(Cl)ccc2N1
- Activity [2]: inactive
- Activity [3]: inactive

Compound: Nc1nc(NCc2cccc(F)c2)nc(-c2ccc(F)cc2N)n1
- pKb [1]: 3.68

Compound: COc1ccc(-c2nc(N)nc(NCc3ccccc3)n2)c(CO)c1
- pKb [1]: 4.43

Compound: O=C1Nc2ccc(Cl)cc2C(c2ccccc2Cl)=NC1O (stereo not drawn)
- Activity [14]: 2
- Activity [15]: inactive
- Activity [16]: inactive
- pKb [1]: 5.92
- Activity [2]: inactive
- Activity [3]: inactive
- Activity [17]: Active
- Activity [18]: Active
